Reference: ChEMBL document CHEMBL1142933, “Rational design of novel, potent small molecule pan-selectin antagonists” (J Med Chem, 2007)

How the values were obtained:
[1] = target: T1, L-selectin (Homo sapiens) (UniProt P14151); test: Inhibition of human L-selectin after 2 hrs at 100 uM
T1 sequence (whole entry): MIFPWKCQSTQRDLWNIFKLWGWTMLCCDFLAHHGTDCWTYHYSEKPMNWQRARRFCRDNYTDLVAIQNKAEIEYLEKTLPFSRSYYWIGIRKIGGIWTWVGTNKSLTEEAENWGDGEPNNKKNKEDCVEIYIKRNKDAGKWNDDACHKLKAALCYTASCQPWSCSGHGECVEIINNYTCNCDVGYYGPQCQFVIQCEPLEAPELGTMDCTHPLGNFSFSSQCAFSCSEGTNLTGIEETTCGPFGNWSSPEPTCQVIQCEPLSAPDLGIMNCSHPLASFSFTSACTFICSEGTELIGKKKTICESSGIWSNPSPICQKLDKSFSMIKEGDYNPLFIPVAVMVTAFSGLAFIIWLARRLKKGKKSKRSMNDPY
Method in brief: (§1)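 Human E-, P- or L-selectin/Fc chimera (0.61 nM) captured on anti-Fc-coated wells, then incubated 2 h at 37 °C with peroxidase-streptavidin-complexed sLeX-tyrosine sulfate polyacrylamide ligand plus compound at 100 µM in HEPES buffer pH 7.4 with CaCl2, 1% DMSO. Bound ligand measured by TMB, OD 450 vs 620 nm; % inhibition reported.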

[2] = target: T2, E-selectin (Homo sapiens) (UniProt P16581); test: Inhibition of human E-selectin after 2 hrs at 100 uM; method in brief: as §1
T2 sequence (whole entry): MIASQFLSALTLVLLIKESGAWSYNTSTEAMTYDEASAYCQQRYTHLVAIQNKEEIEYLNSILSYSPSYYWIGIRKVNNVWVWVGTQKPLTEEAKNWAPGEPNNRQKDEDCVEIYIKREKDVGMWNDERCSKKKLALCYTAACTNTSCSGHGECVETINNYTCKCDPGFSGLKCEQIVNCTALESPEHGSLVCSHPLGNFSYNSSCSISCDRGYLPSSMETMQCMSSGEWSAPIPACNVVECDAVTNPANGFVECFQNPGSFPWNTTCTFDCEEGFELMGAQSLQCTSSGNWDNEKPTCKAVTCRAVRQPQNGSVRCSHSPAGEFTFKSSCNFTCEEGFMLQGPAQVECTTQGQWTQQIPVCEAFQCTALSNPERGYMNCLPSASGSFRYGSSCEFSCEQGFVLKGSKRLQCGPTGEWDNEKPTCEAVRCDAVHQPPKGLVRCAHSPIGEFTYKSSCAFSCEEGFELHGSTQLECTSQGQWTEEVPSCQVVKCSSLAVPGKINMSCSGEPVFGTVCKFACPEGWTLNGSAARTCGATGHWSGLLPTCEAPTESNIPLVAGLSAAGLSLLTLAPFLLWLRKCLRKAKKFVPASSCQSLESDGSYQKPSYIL

[3] = target: T3, P-selectin (Homo sapiens) (UniProt P16109); test: Inhibition of human P-selectin after 2 hrs at 100 uM; method in brief: as §1
T3 sequence (whole entry): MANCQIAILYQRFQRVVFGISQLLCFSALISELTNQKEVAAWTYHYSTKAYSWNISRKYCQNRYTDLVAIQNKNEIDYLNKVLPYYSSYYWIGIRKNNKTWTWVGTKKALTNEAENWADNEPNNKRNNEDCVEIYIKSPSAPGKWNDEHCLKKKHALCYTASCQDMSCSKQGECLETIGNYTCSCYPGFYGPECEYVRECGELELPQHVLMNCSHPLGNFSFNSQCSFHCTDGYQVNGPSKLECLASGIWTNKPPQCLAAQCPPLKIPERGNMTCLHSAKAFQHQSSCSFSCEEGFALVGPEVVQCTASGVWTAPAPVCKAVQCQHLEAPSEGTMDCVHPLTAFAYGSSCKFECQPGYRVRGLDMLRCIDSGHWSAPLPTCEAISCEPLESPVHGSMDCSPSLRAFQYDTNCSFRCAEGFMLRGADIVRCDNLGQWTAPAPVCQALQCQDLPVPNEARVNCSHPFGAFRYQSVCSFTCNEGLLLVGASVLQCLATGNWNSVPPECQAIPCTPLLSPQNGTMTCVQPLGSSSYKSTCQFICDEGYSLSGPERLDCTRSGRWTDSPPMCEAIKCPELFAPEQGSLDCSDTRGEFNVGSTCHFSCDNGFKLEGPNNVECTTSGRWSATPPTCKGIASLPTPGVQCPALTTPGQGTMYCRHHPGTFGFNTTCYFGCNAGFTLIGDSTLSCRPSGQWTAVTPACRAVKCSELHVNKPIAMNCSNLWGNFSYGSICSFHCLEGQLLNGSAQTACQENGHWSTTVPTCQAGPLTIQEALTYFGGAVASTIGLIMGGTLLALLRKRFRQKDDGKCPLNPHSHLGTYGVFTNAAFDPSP

HL-60 [4] = test: Inhibition of attachment of HL60 cells to P-selectin at 109 uM after 5 mins; format: functional; conditions: Homo sapiens, HL-60, 5 min
Method in brief: (§2)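 Dishes coated with E- or P-selectin/Fc chimera, blocked with BSA, mounted in a parallel flow chamber run recirculating; HL-60 cells at 2.4 million/mL final. Mean inhibition as % of vehicle control from mean cells/field of at least two independent experiments.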

HL-60 [5] = test: Inhibition of attachment of HL60 cells to E-selectin at 109 uM after 5 mins; format: functional; conditions: Homo sapiens, HL-60, 5 min
Method in brief: as §2, with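 “final. Cells attached after 5 min continuous flow at calculated shear 1 dyn/cm², with 109 µM compound or DMSO vehicle, counted in five low power fields.” for “final.”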

| SMILES | inhibition [1] | inhibition [2] | inhibition [3] | inhibition at 109 µM (HL-60 [4]) | inhibition at 109 µM (HL-60 [5]) |
| --- | --- | --- | --- | --- | --- |
| O=c1c(O)cccc2cc(O)c(O)c(O)c12 | 83.6% | 3.1% | 77% | – | – |
| O=C(O)c1ccc(O)c(O)c1 | 1.3% | 19.5% | – | – | – |
| O=c1cc(-c2ccccc2)oc2cc(O)cc(O)c12 | 4.3% | 15% | -5.3% | – | – |
| O=C(O)c1cccc(O)c1O | 1.1% | 6% | -3% | – | – |
| O=c1cc(-c2ccccc2)oc2cc(O)c(O)c(O)c12 | 51.7% | 37.6% | 52% | – | – |
| O=C(O)C1=C[C@@H](O)[C@@H](O)[C@H](O)C1 | 12.2% | 25.6% | -1% | – | – |
| Oc1cccc(O)c1O [PYROGALLOL] | 13.5% | 8.3% | 1.7% | 24% | 47% |
